According to ChEMBL document CHEMBL4138211, “Regio- and stereoselective synthesis of dispirooxindole-pyrrolocarbazole hybrids via 1,3-dipolar cycloaddition reactions: Cytotoxic activity and SAR studies” (Eur J Med Chem, 2018):
Calls of active or inactive are those of the source. The rule behind the calls is not given here.

What was measured:
MCF7 [1] = test: Induction of apoptosis in human MCF7 cells assessed as late apoptotic cells at 10 uM after 6 hrs by Annexin V-FITC/propidium iodide staining based flow cytometry (reference value: 0.0%); type: functional
Procedure, shortened: (§1)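 Cells at 1×10⁵/mL exposed to 5, 10 or 20 μM (printed as μM/ml) for 6 h, with an untreated control. Harvested, PBS-washed and trypsinised, then spun at 200×g for 10 min. Stained with annexin V-FITC/propidium iodide for 10-15 min at 25 °C. Quadrant analysis gives live, early apoptotic, late apoptotic and necrotic fractions.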

A549 [2] = test: Induction of apoptosis in human A549 cells assessed as membrane blebbing after 24 hrs by brightfield inverted light microscopic analysis; type: functional, cell-based
A549 [3] = test: Induction of apoptosis in human A549 cells assessed as necrotic cells at 20 uM after 6 hrs by Annexin V-FITC/propidium iodide staining based flow cytometry (reference value: 0.0%); type: functional; procedure, shortened: as §1
MCF7 [4] = test: Induction of apoptosis in human MCF7 cells assessed as viable cells at 10 uM after 6 hrs by Annexin V-FITC/propidium iodide staining based flow cytometry (reference value: 99.12%); type: functional; conditions: MCF7, 6 h, read-out: Activity; procedure, shortened: as §1
A549 [5] = test: Induction of apoptosis in human A549 cells assessed as early apoptotic cells at 5 uM after 6 hrs by Annexin V-FITC/propidium iodide staining based flow cytometry (reference value: 0.77%); type: functional; procedure, shortened: as §1
A549 [6] = test: Induction of apoptosis in human A549 cells assessed as late apoptotic cells at 20 uM after 6 hrs by Annexin V-FITC/propidium iodide staining based flow cytometry (reference value: 0.0%); type: functional; procedure, shortened: as §1
A549 [7] = test: Induction of apoptosis in human A549 cells assessed as late apoptotic cells at 10 uM after 6 hrs by Annexin V-FITC/propidium iodide staining based flow cytometry (reference value: 0.0%); type: functional; procedure, shortened: as §1
A549 [8] = test: Antiproliferative activity against human A549 cells after 48 hrs by MTT assay; type: functional, cell-based
Procedure, shortened: (§2)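 Cells grown 1×10⁴/well for 48 h to about 75% confluence. Medium then replaced with fresh medium containing serially diluted compounds, followed by a further 48 h. MTT added for 4 h at 37 °C and formazan dissolved in DMSO for 10 min. OD read at 620 nm. IC50 taken from the viability–concentration survival curve. Three independent experiments, each in triplicate.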

MCF7 [9] = test: Induction of apoptosis in human MCF7 cells assessed as nuclear condensation by acridine orange/ethidium bromide staining-based fluorescence microscopic analysis; type: functional, cell-based
Procedure, shortened: (§3)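 Treated cells collected and washed in PBS (pH 7.2). Stained with a 1:1 AO/EtBr mixture (each dye […] in water) and held 2 min. Washed twice in PBS and viewed by fluorescence microscopy at 400× with 480 nm excitation. Green intact-membrane cells distinguished from orange/red membrane-damaged cells.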

A549 [10] = test: Induction of apoptosis in human A549 cells assessed as necrotic cells at 5 uM after 6 hrs by Annexin V-FITC/propidium iodide staining based flow cytometry (reference value: 0.0%); type: functional; procedure, shortened: as §1
MCF7 [11] = test: Antiproliferative activity against human MCF7 cells after 48 hrs by MTT assay; type: functional, cell-based; procedure, shortened: as §2
MCF7 [12] = test: Induction of apoptosis in human MCF7 cells assessed as cell shrinkage after 24 hrs by brightfield inverted light microscopic analysis; type: functional, cell-based
MCF7 [13] = test: Induction of apoptosis in human MCF7 cells assessed as viable cells at 20 uM after 6 hrs by Annexin V-FITC/propidium iodide staining based flow cytometry (reference value: 99.12%); type: functional; conditions: MCF7, 6 h, read-out: Activity; procedure, shortened: as §1
MCF7 [14] = test: Induction of apoptosis in human MCF7 cells assessed as increase in late apoptotic cells after 6 hrs by Annexin V-FITC/propidium iodide staining based flow cytometry; type: functional, cell-based; procedure, shortened: as §1
MCF7 [15] = test: Induction of apoptosis in human MCF7 cells assessed as early apoptotic cells at 20 uM after 6 hrs by Annexin V-FITC/propidium iodide staining based flow cytometry (reference value: 0.88%); type: functional; procedure, shortened: as §1
MCF7 [16] = test: Induction of apoptosis in human MCF7 cells assessed as nuclear fragmentation after 24 hrs by DAPI staining-based fluorescence microscopic analysis; type: functional, cell-based
Procedure, shortened: (§4)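 Cells plated on glass coverslips and treated for 24 h, then fixed. Permeabilised with 0.2% Triton X-100 for 10 min at room temperature. DAPI applied for 3 min under a coverslip. Nuclei inspected by fluorescence microscopy for condensed chromatin and fragmentation, against untreated cells.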

A549 [17] = test: Induction of apoptosis in human A549 cells by acridine orange/ethidium bromide staining-based fluorescence microscopic analysis; type: functional, cell-based; procedure, shortened: as §3
MCF7 [18] = test: Induction of apoptosis in human MCF7 cells assessed as damaged cell membranes by acridine orange/ethidium bromide staining-based fluorescence microscopic analysis; type: functional; procedure, shortened: as §3
A549 [19] = test: Induction of apoptosis in human A549 cells assessed as viable cells at 20 uM after 6 hrs by Annexin V-FITC/propidium iodide staining based flow cytometry (reference value: 99.23%); type: functional; conditions: A549, 6 h, read-out: Activity; procedure, shortened: as §1
MCF7 [20] = test: Induction of apoptosis in human MCF7 cells assessed as necrotic cells at 20 uM after 6 hrs by Annexin V-FITC/propidium iodide staining based flow cytometry (reference value: 0.0%); type: functional; procedure, shortened: as §1
A549 [21] = test: Induction of apoptosis in human A549 cells assessed as necrotic cells at 10 uM after 6 hrs by Annexin V-FITC/propidium iodide staining based flow cytometry (reference value: 0.0%); type: functional; procedure, shortened: as §1
A549 [22] = test: Induction of apoptosis in human A549 cells assessed as early apoptotic cells at 10 uM after 6 hrs by Annexin V-FITC/propidium iodide staining based flow cytometry (reference value: 0.77%); type: functional; procedure, shortened: as §1
MCF7 [23] = test: Induction of apoptosis in human MCF7 cells assessed as formation of floating cells after 24 hrs by brightfield inverted light microscopic analysis; type: functional, cell-based
MCF7 [24] = test: Induction of apoptosis in human MCF7 cells assessed as late apoptotic cells at 5 uM after 6 hrs by Annexin V-FITC/propidium iodide staining based flow cytometry (reference value: 0.0%); type: functional; procedure, shortened: as §1
A549 [25] = test: Induction of apoptosis in human A549 cells assessed as early apoptotic cells at 20 uM after 6 hrs by Annexin V-FITC/propidium iodide staining based flow cytometry (reference value: 0.77%); type: functional; procedure, shortened: as §1
MCF7 [26] = test: Induction of apoptosis in human MCF7 cells assessed as viable cells at 5 uM after 6 hrs by Annexin V-FITC/propidium iodide staining based flow cytometry (reference value: 99.12%); type: functional; conditions: MCF7, 6 h, read-out: Activity; procedure, shortened: as §1
MCF7 [27] = test: Induction of apoptosis in human MCF7 cells assessed as membrane blebbing after 24 hrs by brightfield inverted light microscopic analysis; type: functional, cell-based
MCF7 [28] = test: Induction of apoptosis in human MCF7 cells assessed as early apoptotic cells at 5 uM after 6 hrs by Annexin V-FITC/propidium iodide staining based flow cytometry (reference value: 0.88%); type: functional; procedure, shortened: as §1
A549 [29] = test: Induction of apoptosis in human A549 cells assessed as late apoptotic cells at 5 uM after 6 hrs by Annexin V-FITC/propidium iodide staining based flow cytometry (reference value: 0.0%); type: functional; procedure, shortened: as §1
MCF7 [30] = test: Induction of apoptosis in human MCF7 cells assessed as necrotic cells at 5 uM after 6 hrs by Annexin V-FITC/propidium iodide staining based flow cytometry (reference value: 0.0%); type: functional; procedure, shortened: as §1
MCF7 [31] = test: Induction of apoptosis in human MCF7 cells assessed as increase in early apoptotic cells after 6 hrs by Annexin V-FITC/propidium iodide staining based flow cytometry; type: functional, cell-based; procedure, shortened: as §1
MCF7 [32] = test: Induction of apoptosis in human MCF7 cells assessed as necrotic cells at 10 uM after 6 hrs by Annexin V-FITC/propidium iodide staining based flow cytometry (reference value: 0.0%); type: functional; procedure, shortened: as §1
A549 [33] = test: Induction of apoptosis in human A549 cells assessed as cell shrinkage after 24 hrs by brightfield inverted light microscopic analysis; type: functional, cell-based
A549 [34] = test: Induction of apoptosis in human A549 cells assessed as formation of floating cells after 24 hrs by brightfield inverted light microscopic analysis; type: functional, cell-based
MCF7 [35] = test: Induction of apoptosis in human MCF7 cells assessed as late apoptotic cells at 20 uM after 6 hrs by Annexin V-FITC/propidium iodide staining based flow cytometry (reference value: 0.0%); type: functional; procedure, shortened: as §1
A549 [36] = test: Induction of apoptosis in human A549 cells assessed as nuclear fragmentation after 24 hrs by DAPI staining-based fluorescence microscopic analysis; type: functional, cell-based; procedure, shortened: as §4
A549 [37] = test: Induction of apoptosis in human A549 cells assessed as increase in early apoptotic cells after 6 hrs by Annexin V-FITC/propidium iodide staining based flow cytometry; type: functional, cell-based; procedure, shortened: as §1
A549 [38] = test: Induction of apoptosis in human A549 cells assessed as viable cells at 5 uM after 6 hrs by Annexin V-FITC/propidium iodide staining based flow cytometry (reference value: 99.23%); type: functional; conditions: A549, 6 h, read-out: Activity; procedure, shortened: as §1
A549 [39] = test: Induction of apoptosis in human A549 cells assessed as increase in late apoptotic cells after 6 hrs by Annexin V-FITC/propidium iodide staining based flow cytometry; type: functional, cell-based; procedure, shortened: as §1
MCF7 [40] = test: Induction of apoptosis in human MCF7 cells assessed as early apoptotic cells at 10 uM after 6 hrs by Annexin V-FITC/propidium iodide staining based flow cytometry (reference value: 0.88%); type: functional; procedure, shortened: as §1
MCF7 [41] = test: Induction of apoptosis in human MCF7 cells by acridine orange/ethidium bromide staining-based fluorescence microscopic analysis; type: functional, cell-based; procedure, shortened: as §3
A549 [42] = test: Induction of apoptosis in human A549 cells assessed as viable cells at 10 uM after 6 hrs by Annexin V-FITC/propidium iodide staining based flow cytometry (reference value: 99.23%); type: functional; conditions: A549, 6 h, read-out: Activity; procedure, shortened: as §1

SMILES: O=C1Nc2ccccc2[C@]12N[C@H](c1ccccc1)[C@H](c1cccs1)[C@@]21CCc2c([nH]c3ccc(Cl)cc23)C1=O
- Activity (MCF7 [1]): 12.82%
- Activity (A549 [2]): Dose-dependent effect
- Activity (A549 [3]): 1.85%
- viability at 10 µM (MCF7 [4]): 62.9%
- Activity (A549 [5]): 28.95%
- Activity (A549 [6]): 28.7%
- Activity (A549 [7]): 7.65%
- Activity (A549 [8]): Dose-dependent effect
- IC50 (A549 [8]; A549, 48 h): 14 µM
- Activity (MCF7 [9]): Active
- Activity (A549 [10]): 1.15%
- Activity (MCF7 [11]): Dose-dependent effect
- IC50 (MCF7 [11]; MCF7, 48 h): 13 µM
- Activity (MCF7 [12]): Dose-dependent effect
- viability at 20 µM (MCF7 [13]): 35.1%
- Activity (MCF7 [14]): Dose-dependent effect
- Activity (MCF7 [15]): 33.56%
- Activity (MCF7 [16]): Active
- Activity (A549 [17]): Active
- Activity (MCF7 [18]): Active
- viability at 20 µM (A549 [19]): 37.3%
- Activity (MCF7 [20]): 1.12%
- Activity (A549 [21]): 2.81%
- Activity (A549 [22]): 17.35%
- Activity (MCF7 [23]): Dose-dependent effect
- Activity (MCF7 [24]): 7.55%
- Activity (A549 [25]): 32.15%
- viability at 5 µM (MCF7 [26]): 82.5%
- Activity (MCF7 [27]): Dose-dependent effect
- Activity (MCF7 [28]): 8.19%
- Activity (A549 [29]): 6.7%
- Activity (MCF7 [30]): 1.81%
- Activity (MCF7 [31]): Dose-dependent effect
- Activity (MCF7 [32]): 0.98%
- Activity (A549 [33]): Dose-dependent effect
- Activity (A549 [34]): Dose-dependent effect
- Activity (MCF7 [35]): 30.2%
- Activity (A549 [36]): Active
- Activity (A549 [37]): Dose-dependent effect
- viability at 5 µM (A549 [38]): 63.2%
- Activity (A549 [39]): Dose-dependent effect
- Activity (MCF7 [40]): 23.3%
- Activity (MCF7 [41]): Active
- viability at 10 µM (A549 [42]): 72.2%
